Source: PubChem BioAssay (several laboratories)
Only some compounds are listed: those with a hit (about 2.1% of all), similar ones and a draw of the others.
Runt-CBFb FRET: inhibitors of RUNX1 Runt–CBFb binding, primary screen, biochemical, FRET, Cerulean-Runt, Venus-CBFb, uHTS. Runt-related transcription factor 1 (Homo sapiens) + Core-binding factor subunit beta …. Cerulean-Runt/Venus-CBFb FRET ratio 530/480, 1 h. actives 0.46% (n = 220,000). inhibition, % at 20 µM;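 active = inhibition over about 50% at 20 µM in the single-dose screen, limit read from the data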;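 note: 0% = DMSO wells and 100% = excess unlabeled CBFb competitor control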
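Schedule: protein complex preformed 1 h, compound exposure 1 h, room temperature, dark; test system: Cerulean-labeled Runt domain protein; amount: 100 nM per protein; buffer or medium: Tris 50 mM pH 7.5, KCl, K2SO4, 0.01% BSA; read-out: loss of energy transfer signal; detection: FRET fluorescence; controls: 5 µM unlabeled CBFb as full-inhibition high control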
Runt-SMMHC FRET: inhibitors of RUNX1 Runt–CBFb-SMMHC binding, primary screen, biochemical, FRET, Cerulean-Runt, Venus-CBFb-SMMHC, uHTS. Runt-related transcription factor 1 (Homo sapiens) + Core-binding factor subunit beta …. Cerulean-Runt/Venus-CBFb-SMMHC FRET ratio 530/480, 1 h. inhibition, % at 20 µM. actives 0.74% (n = 220,000). AID 1434, 2008;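 active = mean inhibition across duplicate retests at 20 µM reaching about 50%, limit read from the data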;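 note: 0% = DMSO wells and 100% = wells with excess untagged CBFb-SMMHC; inhibitors lower the FRET ratio by blocking Runt binding to CBFb-SMMHC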
Hck-Nef inh: inhibitors of Nef-activated human Hck kinase, primary screen, biochemical, Z-Lyte FRET, 384-well, Hck-YEEI; Tyrosine-protein kinase HCK (Homo sapiens), P08631; Recombinant Hck-YEEI plus Nef, Z-Lyte FRET kinase assay; inhibition, % at 20 µM; actives 0.68% (n = 220,000); AID 463187, 2010;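 active = Hck-Nef kinase inhibition above about 50%, limit read from the data; inactive = inhibition below that limit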;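 note: 0% = DMSO with Hck plus Nef and 100% = Hck alone without Nef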
RanGTP-Imp inh: inhibitors of RanGTP-importin-beta interaction, primary screen, biochemical, FRET, CFP-Ran, YFP-importin-beta, homogeneous. inhibition, % (no concentration beside the values). actives 1.1% (n = 300,000). cell-free CFP-Ran/YFP-importin-beta FRET ratio. AID 2216, 2009. Ran GTPase (GTP-bound) - importin-beta complex;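 active = more than half of the replicate wells show a fall in the fluorescence ratio signal beyond about 16%, limit read from the data, passing the limit was not always enough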;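 note: 0% = DMSO wells and 100% = Ran loaded with GDP instead of GTP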
p97 ATPase inh: inhibitors of human p97 ATPase, primary screen, biochemical; Transitional endoplasmic reticulum ATPase (Homo sapiens), P55072; recombinant p97 ATPase, Kinase-Glo ATP luminescence, 3 h; inhibition, % at 8 µM; actives 0.42% (n = 220,000); AID 1481, 2009; in the data active = inhibition above about 15%;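 note: 0% = DMSO vehicle and 100% = wells lacking enzyme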
Target sequence (P55072 whole entry, looked up): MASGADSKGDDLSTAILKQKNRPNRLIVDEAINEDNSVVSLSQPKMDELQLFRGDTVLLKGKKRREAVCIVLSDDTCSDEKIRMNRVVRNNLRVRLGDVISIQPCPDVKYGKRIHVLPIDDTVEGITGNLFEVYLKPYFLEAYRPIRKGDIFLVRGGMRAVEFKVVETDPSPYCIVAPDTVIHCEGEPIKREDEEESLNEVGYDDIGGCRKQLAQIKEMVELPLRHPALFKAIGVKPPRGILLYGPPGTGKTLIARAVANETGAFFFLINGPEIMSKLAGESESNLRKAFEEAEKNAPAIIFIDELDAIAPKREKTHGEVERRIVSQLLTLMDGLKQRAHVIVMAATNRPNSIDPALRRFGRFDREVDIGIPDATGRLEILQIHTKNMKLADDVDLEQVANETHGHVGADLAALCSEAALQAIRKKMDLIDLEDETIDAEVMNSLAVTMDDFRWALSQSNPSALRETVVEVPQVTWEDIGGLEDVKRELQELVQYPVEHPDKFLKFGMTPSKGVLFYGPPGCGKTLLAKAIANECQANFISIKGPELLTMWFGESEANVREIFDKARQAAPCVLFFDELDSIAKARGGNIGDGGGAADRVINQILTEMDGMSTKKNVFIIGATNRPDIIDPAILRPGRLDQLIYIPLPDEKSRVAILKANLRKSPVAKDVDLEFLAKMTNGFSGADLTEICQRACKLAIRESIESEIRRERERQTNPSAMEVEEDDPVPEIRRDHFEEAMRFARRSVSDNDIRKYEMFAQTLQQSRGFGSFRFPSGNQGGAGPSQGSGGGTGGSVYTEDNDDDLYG
TbHK1 inh: Trypanosoma brucei hexokinase 1 inhibitors, primary screen, biochemical, G6PDH-coupled NADH absorbance, MLSCN library | hexokinase 1 [Trypanosoma brucei] | recombinant TbHK1, G6PDH-coupled NADH A340 | inhibition, % at 10 µM | actives 0.11% (n = 220,000) | AID 1430, 2008;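 active = inhibition of 50% or more in the single-dose primary screen; inactive = inhibition below 50%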
p97 inh conf: p97 ATPase inhibitors, retest, confirmation, biochemical. shares compounds with p97 ATPase inh. inhibition, % at 8 µM. actives 44% (n = 760). recombinant p97 ATPase, Kinase-Glo ATP luminescence;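 active = percent inhibition of p97 ATPase above a set limit, the primary screen's mean plus 3 SD, cut at about 15% in these data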;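 note: 0% = DMSO wells and 100% = wells lacking p97 protein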
Runt-CBFb TRFRET: inhibitors of RUNX1 Runt–CBFb binding, biochemical, TR-FRET. TR-FRET RUNX1 Runt domain-CBFb binding. shares compounds with Runt-CBFb FRET. inhibition, % at 20 µM. actives 20% (n = 480); in the data active = inhibition above about 40%
YIC counter: YIC intramolecular FRET probe signal interference, dose response, counter-screen for RanGTP-importin-beta inhibitor project, biochemical, fluorescence FRET; shares compounds with RanGTP-Imp inh; Purified YIC probe, intramolecular FRET ratio YFP/CFP; AID 435026, 2010; actives 40% (n = 1,000); IC50, µM;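 active = fitted half-maximal inhibitory concentration no more than tenfold above the top dose tested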
Hck-Nef confirm: retest of Hck:Nef kinase inhibitor hits, confirmation, biochemical, Z-Lyte FRET, 384-well, p-Tyr peptide counterscreen; shares compounds with Hck-Nef inh; Recombinant Hck-YEEI:Nef, Z-Lyte FRET kinase assay; calls only at 10 µM; actives 28% (n = 1,300); AID 463188, 2010;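 active = average inhibition of at least 50%, with Z-scores no higher than 3 in both the phospho-tyrosine peptide and fluorescence counterscreens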
Numbers without * were called inactive; i = inactive; · = no result given; + = active, no number.

SMILES	Runt-CBFb FRET	Runt-SMMHC FRET	Hck-Nef inh	RanGTP-Imp inh	p97 ATPase inh	TbHK1 inh	p97 inh conf	Hck-Nef confirm	others
CC12CCC(C(=O)NNc3ccccc3)(OC1=O)C2(C)C (configuration not stated)	1.9	-3.9	-1.5	2.2	-3.4	-0.8	·	·
CC(C)Nc1ccc(Nc2ccnc3cc4ccccc4cc23)cc1	7.3	8.1	69.5*	1.6	28.7*	-14.9	32.7*	+
Cc1cc(C)c(CN2CCC(n3nccc3NC(=O)C3CCOC3)CC2)cc1C (configuration not stated)	·	·	·	1.6	·	·	·	·
O=c1oc2c(-c3cccc(F)c3)cc(O)cc2s1	58.2*	9.0	28.4	-1.2	10.3	20.8	·	·	Runt-CBFb TRFRET=22.9
COc1ccc(Cl)cc1NC(=O)CN(C)C(=O)c1cc2c(s1)CCC(C)C2 (configuration not stated)	·	·	·	1.2	·	·	·	·
COc1ccc(NC(=O)c2cccc([N+](=O)[O-])c2)cc1	-1.7	1.3	18.7	-0.1	0.3	2.3	·	·
COc1ccc(OC)c(-c2csc(NC(=O)c3ccc4c(c3)OCO4)n2)c1	0.3	1.9	-10.7	4.3	1.8	-0.8	·	·
O=C1/C(=C/C=C/c2ccco2)SC(=S)N1NS(=O)(=O)c1ccccc1	33.3	5.8	101.9*	·	15.8*	67.1*	14.5	+
C=C1C2(C(=O)Nc3nccs3)CCC(C2)C1(C)C (configuration not stated)	-1.5	-1.8	1.5	-0.8	37.1*	1.9	5.9	·
CCn1c2ccccc2c2c3ncc4cccn4c3ccc21	-35.3	88.1*	95.5*	68.2*	15.5*	-6.6	13.0	i
c1ccc(CNc2nc(NCc3ccccc3)c3ccccc3n2)cc1	-1.0	6.5	-179.3	0.1	43.8*	32.1	40.9*	·
O=c1cc(-c2ccc(O)c(-c3c(O)cc(O)c4c(=O)cc(-c5ccc(O)cc5)oc34)c2)oc2cc(O)cc(O)c12	-7.9	-11.4	52.7*	-0.5	40.6*	-10.5	63.9*	+
CCOC(=O)c1ccccc1NC(=O)COC(=O)CCC(=O)c1ccccc1	·	·	·	-3.3	·	·	·	·
Cc1cccc2c3c([nH]c12)CCNC3	·	·	·	2.7	·	·	·	·
O=C(NNc1c2ccccc2nc2ccccc12)c1ccc(O)cc1O	13.2	48.4	0.0	38.0*	34.7*	-10.4	38.0*	·	YIC counter=>50
COc1ccc(N(CC(=O)NCc2ccccc2)S(=O)(=O)c2c(C)n[nH]c2C)cc1	·	·	·	1.6	·	·	·	·
O=C(N/N=C/c1c(Cl)nc2ccccn2c1=O)c1cccnc1	-19.5	-16.6	-5.2	8.8	16.7*	-22.5	8.6	·
CCOC(=O)c1c(N)n(CCOC(=O)c2cccs2)c2nc3ccccc3nc12	44.7	109.0*	28.3	22.7*	21.0*	-11.7	7.2	·	YIC counter=37.4*
COc1ccc(S(=O)(=O)NCCc2c[nH]c3ccc(C)cc23)cc1	·	·	·	-0.7	·	·	·	·
Cc1ccc(C2N(C)C(=O)c3ccccc3N2C)cc1 (configuration not stated)	·	·	·	1.4	·	·	·	·
COc1ccc(OC)c(CCNC(=O)c2cccc(NC3=NC4CS(=O)(=O)CC4S3)c2)c1 (configuration not stated)	·	·	·	-3.3	·	·	·	·
CSC1=C(C#N)C(=O)NC(c2ccc(Cl)cc2)S1 (configuration not stated)	-2.9	0.4	19.2	3.2	17.6*	-21.0	30.8*	·
Cc1c(N=C2C=C(Br)C(=O)C(Br)=C2)c(=O)n(-c2ccccc2)n1C	17.0	13.2	50.1*	·	27.4*	2.1	8.0	i
CCc1ccc(CN2CCC(n3nccc3NC(=O)Cc3ccccc3)CC2)o1	·	·	·	-2.9	·	·	·	·
CCn1c(O)c(/C=C/C=C/C=Nc2ccccc2)sc1=S	4.2	0.6	24.6	1.4	2.0	-4.7	·	·
SMILES	Runt-CBFb FRET	Runt-SMMHC FRET	Hck-Nef inh	RanGTP-Imp inh	p97 ATPase inh	TbHK1 inh	p97 inh conf	Hck-Nef confirm	others
COc1ccc(C2CC(C)(c3ccc(OC)cc3OC)Nc3ccccc3N2)c(OC)c1 (configuration not stated)	0.0	1.4	19.1	3.4	-1.7	0.7	·	·
Cc1c(Br)c(=O)oc2c(Br)c(O)c(O)cc12	55.3*	76.3*	-28.4	26.3*	24.3*	26.6	31.2*	·	YIC counter=10.9*
CN(C(=O)COC(=O)c1nn(C)c(=O)c2ccccc12)c1c(N)n(Cc2ccccc2)c(=O)[nH]c1=O	·	·	·	1.4	·	·	·	·
CCN(CC)Cc1c(O)c(Cl)cc2c(C)c(C)c(=O)oc12	83.0*	90.7*	77.3*	20.3*	2.5	-22.5	·	·	Runt-CBFb TRFRET=-202.4;YIC counter=30*
Cc1ccccc1C(=O)Nc1nc2c(C)csc2c(=O)s1	7.3	16.4	78.3*	-1.1	38.7*	-19.1	37.5*	i
CC(=O)Nc1sc(N/N=C\c2ccc(O)cc2)nc1-c1cccs1	15.3	-2.7	59.6*	3.9	16.3*	-47.1	23.1*	i
CCOC(=O)c1c(/N=C/c2cc(C)ccc2O)sc2c1CCN(C)C2	50.0*	60.1*	2.1	56.3*	4.4	-0.5	·	·	Runt-CBFb TRFRET=0.3
Cc1ccc(NC(=O)C2CC2C)cc1S(=O)(=O)N1CCOCC1 (configuration not stated)	·	·	·	2.6	·	·	·	·
O=C(CCl)Nc1cccc(-c2cnc3ccccc3n2)c1	-0.4	-3.7	1.3	1.6	17.9*	-30.4	34.7*	·
